Measurements published in ChEMBL document CHEMBL1141712, “Kinase array design, back to front: biaryl amides” (Bioorg Med Chem Lett, 2008).

Tests used:
[1] = target: T1, Mitogen-activated protein kinase 14 (Homo sapiens, UniProt Q16539); assay: Displacement of fluorescent ATP competitive ligand from p38alpha
[2] = system: Blood; assay: Inhibition of LPS-stimulated TNFalpha release in human whole blood; type: functional, tissue-based
[3] = target: Cyclin-dependent kinase 2 (Homo sapiens, UniProt P24941); assay: Inhibition of CDK2
[4] = target: Macrophage colony-stimulating factor 1 receptor (Homo sapiens, UniProt P07333); assay: Inhibition of cFMS
[5] = target: Receptor tyrosine-protein kinase erbB-4 (Homo sapiens, UniProt Q15303); assay: Inhibition of ErbB4
[6] = target: Mitogen-activated protein kinase 10 (Homo sapiens, UniProt P53779); assay: Inhibition of JNK3
[7] = target: Serine/threonine-protein kinase PLK1 (Homo sapiens, UniProt P53350); assay: Inhibition of PLK1
[8] = target: T2, Serine/threonine-protein kinase Sgk1 (Homo sapiens, UniProt O00141); assay: Inhibition of SGK1
T2 sequence (O00141 whole entry): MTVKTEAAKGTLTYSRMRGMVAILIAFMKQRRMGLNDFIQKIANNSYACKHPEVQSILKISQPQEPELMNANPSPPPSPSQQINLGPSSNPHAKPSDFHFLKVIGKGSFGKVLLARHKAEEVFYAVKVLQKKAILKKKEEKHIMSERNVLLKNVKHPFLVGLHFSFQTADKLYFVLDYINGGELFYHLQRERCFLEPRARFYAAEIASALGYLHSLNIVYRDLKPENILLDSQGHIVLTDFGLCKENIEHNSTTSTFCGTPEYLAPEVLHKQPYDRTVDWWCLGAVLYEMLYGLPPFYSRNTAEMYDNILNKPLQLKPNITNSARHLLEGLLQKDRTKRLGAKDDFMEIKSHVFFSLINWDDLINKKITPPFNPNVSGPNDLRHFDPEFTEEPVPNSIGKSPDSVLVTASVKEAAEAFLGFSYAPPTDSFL

[9] = target: Vascular endothelial growth factor receptor 2 (Homo sapiens, UniProt P35968); assay: Inhibition of VEGFR2
[10] = system: PBMC; assay: Inhibition of LPS-stimulated TNFalpha release in human PBMCs; type: functional, cell-based
[11] = target: Epidermal growth factor receptor (Homo sapiens, UniProt P00533)
[12] = target: Tyrosine-protein kinase Lck (Homo sapiens, UniProt P06239)
[13] = Terminal half life in Lewis rat at 1 mg/kg, iv; type: ADME, organism-based; design: dose 1 mg/kg, route intravenous; settings: in vivo, read-out: beta t1/2 (converted)
Method in brief: (§1)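 Male Lewis rats were dosed at 1 mg/kg intravenously and orally, with compound given as a solution in 10% DMSO/70% PEG200/20% water. Blood was collected over 12 h, and parameters were derived from a composite blood sampling profile.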

[14] = AUC ( 0 to 12 hrs) in Lewis rat at 1 mg/kg, po; type: ADME, organism-based; design: time < 12 hr, dose 1 mg/kg, route oral; settings: plasma
[15] = target: Dual specificity mitogen-activated protein kinase kinase 1 (Homo sapiens, UniProt Q02750); assay: Inhibition of MEK1 by cRaf/mek/Erk cascade assay
[16] = Volume of distribution at steady state in Lewis rat at 1 mg/kg, iv; type: ADME, organism-based; design: dose 1 mg/kg, route intravenous; settings: in vivo, read-out: Vdss; method in brief: as §1
[17] = Plasma clearance in Lewis rat at 1 mg/kg, iv; type: ADME, organism-based; design: dose 1 mg/kg, route intravenous; method in brief: as §1
[18] = Oral bioavailability in Lewis rat at 1 mg/kg; type: ADME, organism-based; settings: in vivo; method in brief: as §1
[19] = target: T1, Mitogen-activated protein kinase 14; assay: Inhibition of p38alpha
Method in brief: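 p38α Ki determined by measuring displacement of a fluorescent ATP-competitive inhibitor from the enzyme. Impure products and those giving inconsistent assay results were excluded.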

T1 sequence (Q16539 whole entry): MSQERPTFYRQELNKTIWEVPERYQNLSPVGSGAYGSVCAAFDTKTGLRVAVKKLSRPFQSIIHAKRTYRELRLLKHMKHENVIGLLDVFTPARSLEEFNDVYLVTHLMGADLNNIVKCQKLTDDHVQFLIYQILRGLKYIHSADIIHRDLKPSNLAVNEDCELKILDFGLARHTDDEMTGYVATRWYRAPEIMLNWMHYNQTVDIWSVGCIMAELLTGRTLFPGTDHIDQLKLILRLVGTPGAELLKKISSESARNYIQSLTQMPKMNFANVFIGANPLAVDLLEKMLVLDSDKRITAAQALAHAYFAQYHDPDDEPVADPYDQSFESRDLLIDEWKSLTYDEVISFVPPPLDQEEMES
Mitogen-activated protein kinase 10, sequence (P53779 whole entry): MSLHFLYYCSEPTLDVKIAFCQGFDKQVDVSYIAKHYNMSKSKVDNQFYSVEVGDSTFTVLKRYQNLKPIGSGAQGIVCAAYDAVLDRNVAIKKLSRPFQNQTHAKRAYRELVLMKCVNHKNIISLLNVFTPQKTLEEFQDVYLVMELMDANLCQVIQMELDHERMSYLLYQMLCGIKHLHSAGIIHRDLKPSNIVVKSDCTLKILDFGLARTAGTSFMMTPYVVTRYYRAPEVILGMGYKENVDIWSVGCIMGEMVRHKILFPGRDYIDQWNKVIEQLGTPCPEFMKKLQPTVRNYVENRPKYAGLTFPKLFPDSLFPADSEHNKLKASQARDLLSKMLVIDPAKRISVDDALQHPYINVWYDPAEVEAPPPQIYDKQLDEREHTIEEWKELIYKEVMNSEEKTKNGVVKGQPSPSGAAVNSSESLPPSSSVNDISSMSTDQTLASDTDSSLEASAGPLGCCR
Macrophage colony-stimulating factor 1 receptor, sequence (P07333 whole entry): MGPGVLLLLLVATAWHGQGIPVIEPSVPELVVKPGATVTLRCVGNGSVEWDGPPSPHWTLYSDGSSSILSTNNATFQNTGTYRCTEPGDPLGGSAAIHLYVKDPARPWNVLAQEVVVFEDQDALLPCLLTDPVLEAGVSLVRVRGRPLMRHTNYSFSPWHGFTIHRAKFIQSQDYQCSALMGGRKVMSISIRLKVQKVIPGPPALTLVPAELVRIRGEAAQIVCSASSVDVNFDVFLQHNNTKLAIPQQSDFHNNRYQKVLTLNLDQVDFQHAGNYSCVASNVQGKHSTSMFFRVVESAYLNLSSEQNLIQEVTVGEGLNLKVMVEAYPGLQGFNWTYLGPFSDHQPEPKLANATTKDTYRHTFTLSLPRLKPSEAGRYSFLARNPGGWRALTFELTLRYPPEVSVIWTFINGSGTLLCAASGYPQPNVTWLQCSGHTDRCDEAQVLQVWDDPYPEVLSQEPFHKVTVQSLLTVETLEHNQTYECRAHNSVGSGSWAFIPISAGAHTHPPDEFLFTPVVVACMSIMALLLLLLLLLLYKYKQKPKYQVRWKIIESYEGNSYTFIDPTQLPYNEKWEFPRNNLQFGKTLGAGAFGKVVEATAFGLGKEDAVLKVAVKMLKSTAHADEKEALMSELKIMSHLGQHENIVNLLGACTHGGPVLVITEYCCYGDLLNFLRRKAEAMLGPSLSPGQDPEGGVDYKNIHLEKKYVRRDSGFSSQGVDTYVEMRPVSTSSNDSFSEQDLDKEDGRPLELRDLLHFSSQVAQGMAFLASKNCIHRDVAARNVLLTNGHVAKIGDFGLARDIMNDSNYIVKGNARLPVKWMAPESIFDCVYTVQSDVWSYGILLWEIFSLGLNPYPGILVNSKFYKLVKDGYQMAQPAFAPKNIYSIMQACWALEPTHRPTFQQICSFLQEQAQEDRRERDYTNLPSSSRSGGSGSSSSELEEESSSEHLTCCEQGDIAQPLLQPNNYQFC
Serine/threonine-protein kinase PLK1, sequence (P53350 whole entry): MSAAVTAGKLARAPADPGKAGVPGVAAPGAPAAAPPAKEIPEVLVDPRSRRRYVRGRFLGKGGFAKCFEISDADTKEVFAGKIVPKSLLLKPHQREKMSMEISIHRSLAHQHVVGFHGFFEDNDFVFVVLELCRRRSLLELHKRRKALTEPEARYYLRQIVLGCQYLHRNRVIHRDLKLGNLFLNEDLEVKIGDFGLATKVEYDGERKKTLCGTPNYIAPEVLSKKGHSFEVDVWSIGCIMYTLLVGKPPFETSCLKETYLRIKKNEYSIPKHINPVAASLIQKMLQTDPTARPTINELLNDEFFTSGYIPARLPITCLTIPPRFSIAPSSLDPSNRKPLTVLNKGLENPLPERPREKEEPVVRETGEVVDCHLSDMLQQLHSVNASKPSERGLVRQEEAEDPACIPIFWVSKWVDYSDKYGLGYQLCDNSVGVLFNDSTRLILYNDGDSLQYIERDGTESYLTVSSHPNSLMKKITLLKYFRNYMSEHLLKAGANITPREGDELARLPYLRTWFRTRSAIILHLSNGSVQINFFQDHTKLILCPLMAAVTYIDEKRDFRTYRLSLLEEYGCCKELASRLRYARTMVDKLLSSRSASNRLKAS
Tyrosine-protein kinase Lck, sequence (P06239 whole entry): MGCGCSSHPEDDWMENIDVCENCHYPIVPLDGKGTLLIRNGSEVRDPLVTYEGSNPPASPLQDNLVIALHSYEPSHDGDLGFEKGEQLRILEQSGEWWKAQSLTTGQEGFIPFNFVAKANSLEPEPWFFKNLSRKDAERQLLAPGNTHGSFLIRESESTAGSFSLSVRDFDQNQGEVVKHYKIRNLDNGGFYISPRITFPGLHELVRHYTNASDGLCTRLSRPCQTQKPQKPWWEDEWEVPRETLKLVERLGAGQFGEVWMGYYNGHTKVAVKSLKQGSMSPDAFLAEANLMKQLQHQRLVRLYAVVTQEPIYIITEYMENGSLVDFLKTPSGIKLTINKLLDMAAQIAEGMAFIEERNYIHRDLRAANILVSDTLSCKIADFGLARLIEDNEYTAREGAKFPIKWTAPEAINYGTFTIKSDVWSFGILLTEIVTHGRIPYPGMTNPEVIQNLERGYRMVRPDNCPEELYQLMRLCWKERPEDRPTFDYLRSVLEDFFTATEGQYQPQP
Receptor tyrosine-protein kinase erbB-4, sequence (Q15303 whole entry): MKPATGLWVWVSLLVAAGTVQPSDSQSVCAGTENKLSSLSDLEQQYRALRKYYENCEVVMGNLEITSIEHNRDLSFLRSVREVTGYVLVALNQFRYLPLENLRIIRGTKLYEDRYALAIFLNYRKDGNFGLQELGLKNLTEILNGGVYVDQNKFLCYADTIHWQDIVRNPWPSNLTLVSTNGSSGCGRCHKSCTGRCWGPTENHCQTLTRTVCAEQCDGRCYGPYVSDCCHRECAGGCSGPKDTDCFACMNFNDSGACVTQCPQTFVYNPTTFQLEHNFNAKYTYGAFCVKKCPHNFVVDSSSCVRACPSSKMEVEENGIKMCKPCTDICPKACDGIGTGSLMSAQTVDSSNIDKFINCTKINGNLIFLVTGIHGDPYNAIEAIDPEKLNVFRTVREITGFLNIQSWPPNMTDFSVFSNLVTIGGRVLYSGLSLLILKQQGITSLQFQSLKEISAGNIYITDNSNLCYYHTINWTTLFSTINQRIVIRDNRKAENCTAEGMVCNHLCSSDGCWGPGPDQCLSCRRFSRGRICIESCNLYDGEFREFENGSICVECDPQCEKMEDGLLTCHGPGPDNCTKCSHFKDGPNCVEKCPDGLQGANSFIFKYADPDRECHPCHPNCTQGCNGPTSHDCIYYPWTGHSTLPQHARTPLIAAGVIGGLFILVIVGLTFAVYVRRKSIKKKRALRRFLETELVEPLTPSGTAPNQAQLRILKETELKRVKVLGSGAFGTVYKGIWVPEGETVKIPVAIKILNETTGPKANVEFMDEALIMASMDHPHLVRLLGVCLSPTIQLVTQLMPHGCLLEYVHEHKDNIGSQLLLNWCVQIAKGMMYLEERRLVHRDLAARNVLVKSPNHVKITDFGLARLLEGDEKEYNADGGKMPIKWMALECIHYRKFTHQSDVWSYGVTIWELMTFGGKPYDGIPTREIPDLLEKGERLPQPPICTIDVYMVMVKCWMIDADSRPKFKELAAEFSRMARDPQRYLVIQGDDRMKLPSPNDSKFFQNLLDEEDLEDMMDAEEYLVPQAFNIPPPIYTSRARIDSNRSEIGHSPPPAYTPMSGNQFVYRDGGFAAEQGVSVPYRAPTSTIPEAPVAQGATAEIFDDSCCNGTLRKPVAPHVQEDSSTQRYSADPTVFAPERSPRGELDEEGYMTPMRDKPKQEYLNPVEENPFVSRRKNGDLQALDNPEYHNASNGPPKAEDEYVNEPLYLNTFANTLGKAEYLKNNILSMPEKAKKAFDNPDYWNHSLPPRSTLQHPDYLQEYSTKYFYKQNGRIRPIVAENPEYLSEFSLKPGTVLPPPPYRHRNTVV
Dual specificity mitogen-activated protein kinase kinase 1, sequence (Q02750 whole entry): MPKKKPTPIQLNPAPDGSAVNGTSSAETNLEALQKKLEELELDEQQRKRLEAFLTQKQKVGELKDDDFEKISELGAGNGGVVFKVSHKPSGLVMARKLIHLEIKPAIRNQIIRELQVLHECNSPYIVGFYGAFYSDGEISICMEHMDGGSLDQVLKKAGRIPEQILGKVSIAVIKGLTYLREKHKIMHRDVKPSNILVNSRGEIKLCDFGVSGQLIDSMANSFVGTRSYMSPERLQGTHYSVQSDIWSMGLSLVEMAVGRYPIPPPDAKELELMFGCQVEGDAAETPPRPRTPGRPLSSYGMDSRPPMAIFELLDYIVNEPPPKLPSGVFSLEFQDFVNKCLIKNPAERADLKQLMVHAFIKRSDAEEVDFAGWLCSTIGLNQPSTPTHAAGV

CCCCn1c(=O)[nH]c2cc(-c3cc(C(=O)Nc4cccc(N5CCOCC5)c4)ccc3C)ccc2c1=O
Ki [1]: 0.019 µM

Cc1ccc(NC(=O)c2ccc(CN3CCN(C)CC3)cc2)cc1-c1ccc2[nH]c(=O)ccc2c1
Ki [1]: > 2.5 µM

Cc1ccc(C(=O)NC2CC2)cc1-c1ccc2cc[nH]c(=O)c2c1
Ki [1]: 0.42 µM

Cc1ccc(C(=O)Nc2cccc(N3CCOCC3)c2)cc1-c1ccc2cc[nH]c(=O)c2c1
Ki [1]: 0.018 µM

Cc1ccc(C(=O)NC2CC2)cc1-c1ccc2c(N)noc2c1
Ki [1]: 0.11 µM

Cc1ccc(C(=O)NC2CC2)cc1-c1ccc(-c2csc(N)n2)cc1
Ki [1]: 0.13 µM

Cc1ccc(NC(=O)c2ccnc(N3CCCC3)c2)cc1-c1ccc2cc[nH]c(=O)c2c1
Ki [1]: 0.0024 µM

Cc1ccc(NC(=O)c2ccc(CN3CCN(C)CC3)cc2)cc1-c1ccc2cc[nH]c(=O)c2c1
Ki [1]: > 2.5 µM

CCCCn1c(=O)[nH]c2cc(-c3cc(NC(=O)c4ccc(CN5CCN(C)CC5)cc4)ccc3C)ccc2c1=O
Ki [1]: 2 µM

Cc1ccc(NC(=O)c2ccnc(N3CCCC3)c2)cc1-c1ccc2nc(N)[nH]c(=O)c2c1
Ki [1]: 0.0068 µM

Cc1nc(-c2ccc(-c3cc(NC(=O)c4ccnc(N5CCCC5)c4)ccc3C)cc2)no1
Ki [1]: 0.0011 µM

Cc1ccc(C(=O)NC2CC2)cc1-c1ccc2c(=O)n(CC3CC3)nnc2c1
IC50 [2]: 0.5 µM | Ki [1]: 0.006 µM | IC50 [3]: > 20 µM | IC50 [4]: > 20 µM | IC50 [5]: > 25 µM | IC50 [6]: > 16 µM | IC50 [7]: > 25 µM | IC50 [8]: 32 µM | IC50 [9]: > 20 µM | IC50 [10]: 0.4 µM | IC50 [11]: > 25 µM | IC50 [12]: > 16 µM

Cc1ccc(NC(=O)c2ccc(CN3CCN(C)CC3)cc2)cc1-c1ccc2ccncc2c1
Ki [1]: 0.83 µM | IC50 [3]: > 20 µM | IC50 [4]: 0.004 µM | IC50 [5]: 0.3 µM | IC50 [6]: > 16 µM | IC50 [7]: > 25 µM | IC50 [8]: > 33 µM | IC50 [9]: 0.8 µM | IC50 [11]: 0.7 µM | IC50 [12]: 0.07 µM

Cc1nnc(-c2ccc(-c3cc(C(=O)NC4CC4)ccc3C)c(C)c2)o1
IC50 [2]: 1 µM | half-life [13]: 4.6 h | AUC(0-t) at 12 h [14]: 4180 ng·h/mL | IC50 [15]: 20 µM | IC50 [3]: > 20 µM | IC50 [4]: > 20 µM | IC50 [7]: > 25 µM | IC50 [8]: > 33 µM | IC50 [9]: > 20 µM | IC50 [10]: 0.1 µM | Vd [16]: 1.2 L/kg | clearance [17]: 3 mL/min/kg | bioavailability [18]: 91%

Cc1ccc(NC(=O)c2ccnc(N3CCCC3)c2)cc1-c1ccc2onc(C)c2c1
Ki [1]: 0.16 µM

Cc1ccc(C(=O)Nc2cccc(N3CCOCC3)c2)cc1I
Ki [19]: > 2 µM

Cc1nnc(-c2ccc(-c3cc(C(=O)Nc4cccc(N5CCOCC5)c4)ccc3C)c(C)c2)o1
Ki [1]: 0.0028 µM | IC50 [15]: 0.4 µM | IC50 [3]: > 20 µM | IC50 [4]: 0.7 µM | IC50 [6]: > 16 µM | IC50 [7]: > 25 µM | IC50 [8]: > 33 µM | IC50 [9]: 6 µM

Cc1ccc(C(=O)NC2CC2)cc1-c1ccc2c(=O)[nH]c(-c3cccs3)nc2c1
Ki [1]: 0.0029 µM

Cc1ccc(C(=O)Nc2cccc(N3CCOCC3)c2)cc1-c1ccc(-c2csc(N)n2)cc1
Ki [1]: 0.02 µM

Cc1ccc(C(=O)Nc2cccc(N3CCOCC3)c2)cc1-c1ccc2c(N)noc2c1
Ki [1]: 0.019 µM

Cc1ccc(C(=O)NC2CC2)cc1-c1ccc2onc(C)c2c1
Ki [1]: 1.1 µM

Cc1ccc(NC(=O)c2ccnc(N3CCCC3)c2)cc1-c1ccc(-c2csc(N)n2)cc1
Ki [1]: 0.0067 µM

Cc1ccc(C(=O)NC2CC2)cc1-c1ccc2ccncc2c1
IC50 [2]: 0.1 µM | Ki [1]: 0.011 µM | IC50 [3]: > 20 µM | IC50 [4]: 0.6 µM | IC50 [5]: > 25 µM | IC50 [6]: > 16 µM | IC50 [7]: > 25 µM | IC50 [8]: > 33 µM | IC50 [9]: 0.5 µM | IC50 [10]: 0.1 µM | IC50 [11]: > 25 µM | IC50 [12]: 3 µM

Cc1ccc(C(=O)NC2CC2)cc1-c1ccc2[nH]ncc2c1 [GW820759X]
Ki [1]: 0.087 µM
